In ChEMBL document CHEMBL2396611, “Synthesis and mechanism of hypoglycemic activity of benzothiazole derivatives” (J Med Chem, 2013):
One block for each compound: values may come before it. Activity calls are given as the source filed them. No cut-off for these calls is given here.

Key:
[1] = biological target: 5'-AMP-activated protein kinase catalytic subunit alpha-2 (Rattus norvegicus) (UniProt Q09137); assay: Activation of AMPK in rat L6 cells assessed as increase of [3H]dGlc uptake at > 0.5 mmol/L after 5 hrs; assay type: cell-based
[2] = biological target: 5'-AMP-activated protein kinase catalytic subunit alpha-2 (Rattus norvegicus) (UniProt Q09137); assay: Activation of AMPK in rat L6 cells assessed as phosphorylation at Thr172 at > 0.5 mmol/L after 5 hrs by Western blot analysis; assay type: cell-based
[3] = biological target: 5'-AMP-activated protein kinase catalytic subunit alpha-2 (Rattus norvegicus) (UniProt Q09137); assay: Activation of AMPK in rat L6 cells assessed as increase of [3H]dGlc uptake at 50 uM after 5 hrs relative to control; assay type: cell-based
Outline: (§1)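 Fully differentiated L6 myotubes preincubated 24 h in αMEM with 2% FCS and 23.0 mmol/L D-glucose, then 4 h serum-free with 0.5% BSA. Compound or DMSO vehicle given for the indicated times or concentrations. Uptake read after 5 min at room temperature in PBS pH 7.4 with 0.1 mmol/L dGlc and 1.3 μCi/mL [3H]dGlc, by scintillation of SDS lysates. Zero-time basal rate set as 100%; n=6.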

L6 [4] = assay: Activation of AMPKalpha in rat L6 cells assessed as phosphorylation at Thr172 at 100 uM after 60 mins by Western blot analysis; assay type: cell-based
Outline: (§2)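 L6 myotubes exposed for the indicated times to test compound (100 μM in the first series; 50–150 μM in the second) or 4 mM AICAR. Whole-cell lysates immunoblotted for pThr172-AMPKα, AMPKα and α-tubulin; band densities from three independent experiments vs respective controls.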

[5] = biological target: 5'-AMP-activated protein kinase catalytic subunit alpha-2 (Rattus norvegicus) (UniProt Q09137); assay: Activation of AMPK in rat L6 cells assessed as increase of [3H]dGlc uptake at 100 uM after 24 hrs; assay type: cell-based; outline: as §1
L6 [6] = assay: Activation of AMPKalpha in rat L6 cells assessed as phosphorylation at Thr172 at 100 uM after 24 hrs by Western blot analysis; assay type: cell-based; outline: as §2
[7] = biological target: 5'-AMP-activated protein kinase catalytic subunit alpha-2 (Rattus norvegicus) (UniProt Q09137); assay: Activation of AMPK in rat L6 cells assessed as increase of [3H]dGlc uptake at 100 uM after 5 hrs in absence of insulin; assay type: cell-based; outline: as §1
[8] = biological target: 5'-AMP-activated protein kinase catalytic subunit alpha-2 (Rattus norvegicus, UniProt Q09137); assay: (§3) Activation of AMPK in rat L6 cells assessed as increase of [3H]dGlc uptake after 5 hrs; assay type: cell-based; outline: as §1
[9] = Lipophilicity, log P of the compound; assay type: physicochemical; details: octanol/water
L6 [10] = assay: Effect on […] level in rat L6 cells at 3.5 mmol/L after 20 mins in presence of HCGM (reference value: 23 mmol/L); assay type: ADME, cell-based; details: l6, 20 min, 3500 µM
Outline: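 Fully differentiated L6 myotubes preconditioned in medium with 23.0 mmol/L D-glucose, then exposed 20 min. Cells washed in cold 0.15 M Tris-HCl pH 7.75, extracted with ice-cold 0.5% TCA, diluted in Tris-HCl and spun 12,000 rpm, 30 min, 4 °C. Supernatant ATP measured by colorimetric kit, expressed per mg protein. Mean ± SEM; two-tailed t test against untreated 23.0 mmol/L glucose cells.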

[11] = biological target: 5'-AMP-activated protein kinase catalytic subunit alpha-2 (Rattus norvegicus) (UniProt Q09137); assay: Activation of AMPK in rat L6 cells assessed as increase of [3H]dGlc uptake at 10 to 200 uM; assay type: cell-based; details: TDE = time-dependent effect; outline: as §1
L6 [12] = assay: Activation of AMPKalpha in rat L6 cells assessed as phosphorylation at Thr172 at 100 uM up to 5 hrs by Western blot analysis; assay type: cell-based; outline: as §2
[13] = biological target: 5'-AMP-activated protein kinase catalytic subunit alpha-2 (Rattus norvegicus) (UniProt Q09137); assay: as §3; assay type: cell-based; outline: as §1
L6 [14] = assay: Activation of AMPKalpha in rat L6 cells assessed as phosphorylation at Thr172 at 150 uM after 40 mins to 5 hrs by Western blot analysis; assay type: cell-based; outline: as §2
[15] = biological target: 5'-AMP-activated protein kinase catalytic subunit alpha-2 (Rattus norvegicus) (UniProt Q09137); assay: Activation of AMPK in rat L6 cells assessed as increase of [3H]dGlc uptake at 150 uM after 5 hrs relative to control; assay type: cell-based; outline: as §1
L6 [16] = assay: Activation of AMPKalpha in rat L6 cells assessed as phosphorylation at Thr172 at 100 uM after 40 mins by Western blot analysis; assay type: cell-based; outline: as §2
L6 [17] = assay: Effect on ATP/AMP ratio in rat L6 cells at >100 uM; assay type: ADME, cell-based
[18] = biological target: 5'-AMP-activated protein kinase catalytic subunit alpha-2 (Rattus norvegicus) (UniProt Q09137); assay: Activation of AMPK in rat L6 cells assessed as increase of [3H]dGlc uptake at 100 uM after 10 to 40 hrs; assay type: cell-based; outline: as §1
[19] = biological target: 5'-AMP-activated protein kinase catalytic subunit alpha-2 (Rattus norvegicus) (UniProt Q09137); assay: Activation of AMPK in rat L6 cells assessed as increase of [3H]dGlc uptake at 5 uM after 5 hrs relative to control; assay type: cell-based; outline: as §1
[20] = biological target: 5'-AMP-activated protein kinase catalytic subunit alpha-2 (Homo sapiens) (UniProt P54646); assay: Activation of human recombinant AMPK at 20 uM after 30 mins relative to control
Outline: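 Recombinant human full-length AMPK assayed with a commercial luminescent kit. Compound at 20 μM or DMSO vehicle (1% v/v) added to the reaction mix for 30 min at ambient temperature. Activity read by luminometer against a calibration curve; basal activity with DMSO set as 100%.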

Sequence of 5'-AMP-activated protein kinase catalytic subunit alpha-2 (Rattus norvegicus) (Q09137 whole entry): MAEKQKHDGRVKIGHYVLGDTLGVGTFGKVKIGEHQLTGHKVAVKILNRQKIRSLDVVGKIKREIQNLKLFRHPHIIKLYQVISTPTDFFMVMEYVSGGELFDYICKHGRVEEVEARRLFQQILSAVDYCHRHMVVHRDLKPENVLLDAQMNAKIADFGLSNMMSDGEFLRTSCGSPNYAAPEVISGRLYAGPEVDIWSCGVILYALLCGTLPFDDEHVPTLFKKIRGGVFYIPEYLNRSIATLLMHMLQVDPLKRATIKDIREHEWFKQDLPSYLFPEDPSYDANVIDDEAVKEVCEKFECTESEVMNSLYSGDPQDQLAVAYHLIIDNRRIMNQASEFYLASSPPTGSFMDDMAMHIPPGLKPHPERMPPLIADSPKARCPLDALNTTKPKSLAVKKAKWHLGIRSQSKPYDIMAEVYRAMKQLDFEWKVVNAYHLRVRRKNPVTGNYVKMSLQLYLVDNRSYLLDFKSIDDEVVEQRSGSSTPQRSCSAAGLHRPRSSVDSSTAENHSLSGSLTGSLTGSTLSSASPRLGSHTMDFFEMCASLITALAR
Sequence of 5'-AMP-activated protein kinase catalytic subunit alpha-2 (Q09137 whole entry): as above
Sequence of 5'-AMP-activated protein kinase catalytic subunit alpha-2 (Homo sapiens) (P54646 whole entry, looked up): as the sequence (Q09137 whole entry) above, with V114M, Q150H, I241V, T348S, M355S, V502F, S505T, N509S, A528V, A549T counted along it

Activity [1]: Active | Activity [2]: Active
SMILES: NC1=NC(=O)/C(=C\C=C\c2ccc([N+](=O)[O-])o2)S1

Activity [5]: Active | Activity [7]: Active | EC50 [8]: 72.9 µM
SMILES: Oc1nc2ccc(Br)cc2s1
Activity (L6 [6]): Active

logP [9]: 1.96
SMILES: Oc1ccc2nc(S)sc2c1

The remaining lines, values behind:

SMILES: CCOc1ccc2nc(SCCC(=O)O)sc2c1
fold change (FC) [3]: 1.8 | Activity (L6 [4]): Active

SMILES: CCOc1ccc2nc(S)sc2c1
Activity [5]: Active | Activity (L6 [6]): Active | logP [9]: 3.17 | Activity [7]: Active | EC50 [8]: 76.1 µM

SMILES: O=[N+]([O-])c1ccc(O)c([N+](=O)[O-])c1 [2,4-DINITROPHENOL]
Activity (L6 [10]): 0.42 mmol/mg

SMILES: CCCNC(=O)CSc1nc2ccc(OCC)cc2s1
Activity [11]: tde | Activity (L6 [12]): Active | Activity [13]: Dose-dependent effect

SMILES: CCOc1ccc2nc(SSc3nc4ccc(OCC)cc4s3)sc2c1
Activity (L6 [14]): Active | Activity [15]: 189%

SMILES: CCC1SC(N)=NC1=O (centres undefined)
Activity (L6 [16]): Active | Activity (L6 [17]): Toxic | Activity (L6 [12]): inactive | EC50 [8]: 61.5 µM | Activity [18]: inactive

SMILES: Cc1cc(-c2ccc(/C=C3/S/C(=N\c4ccc(Cl)c(C(=O)O)c4)NC3=O)o2)c([N+](=O)[O-])cc1C
fold change (FC) [19]: 1.4 | Activity [11]: tde | fold change (FC) [20]: 2.04 | Activity [13]: Dose-dependent effect
